According to ChEMBL document CHEMBL1137681, “Design, synthesis and characterization of N9/N7-substituted 6-aminopurines as VEGF-R and EGF-R inhibitors” (Eur J Med Chem, 2009):
Activity calls are given as the source filed them. The calls are words filed in the database; no cut-off is given here.

Legend:
[1] = tested on: Serine/threonine-protein kinase B-raf (Homo sapiens), P15056 [V600E]; assay: Inhibition of BRAF V600E mutant
[2] = biological target: Cyclin-dependent kinase 2 (Homo sapiens) (UniProt P24941); assay: Inhibition of CDK2/cyclin A up to 100 uM
Procedure, shortened: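 Buffer was HEPES-NaOH pH 7.5 with MgCl2/MnCl2, vanadate, DTT, PEG20000 and 1% DMSO. Run 80 min at 30 °C, H3PO4 stop, NaCl wash, scintillation read-out. IC50 from 10 concentrations, singlicate.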

[3] = biological target: Mitogen-activated protein kinase kinase kinase 8 (Homo sapiens) (UniProt P41279); assay: Inhibition of COT
Sequence of Mitogen-activated protein kinase kinase kinase 8 (Homo sapiens) (P41279 whole entry): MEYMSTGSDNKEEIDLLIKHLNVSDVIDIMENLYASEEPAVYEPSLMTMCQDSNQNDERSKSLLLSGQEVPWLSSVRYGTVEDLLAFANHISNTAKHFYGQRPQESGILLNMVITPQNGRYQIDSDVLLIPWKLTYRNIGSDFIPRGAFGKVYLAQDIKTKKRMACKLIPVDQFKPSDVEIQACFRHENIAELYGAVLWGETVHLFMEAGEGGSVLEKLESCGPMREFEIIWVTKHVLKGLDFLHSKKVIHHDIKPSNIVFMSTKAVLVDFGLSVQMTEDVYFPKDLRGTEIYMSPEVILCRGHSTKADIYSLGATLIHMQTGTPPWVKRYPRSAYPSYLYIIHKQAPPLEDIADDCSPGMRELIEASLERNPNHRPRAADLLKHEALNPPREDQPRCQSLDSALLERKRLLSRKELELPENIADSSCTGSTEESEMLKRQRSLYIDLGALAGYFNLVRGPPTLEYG

[4] = biological target: Epidermal growth factor receptor (Homo sapiens, UniProt P00533); assay: Inhibition of EGFR
Sequence of Epidermal growth factor receptor (P00533 whole entry): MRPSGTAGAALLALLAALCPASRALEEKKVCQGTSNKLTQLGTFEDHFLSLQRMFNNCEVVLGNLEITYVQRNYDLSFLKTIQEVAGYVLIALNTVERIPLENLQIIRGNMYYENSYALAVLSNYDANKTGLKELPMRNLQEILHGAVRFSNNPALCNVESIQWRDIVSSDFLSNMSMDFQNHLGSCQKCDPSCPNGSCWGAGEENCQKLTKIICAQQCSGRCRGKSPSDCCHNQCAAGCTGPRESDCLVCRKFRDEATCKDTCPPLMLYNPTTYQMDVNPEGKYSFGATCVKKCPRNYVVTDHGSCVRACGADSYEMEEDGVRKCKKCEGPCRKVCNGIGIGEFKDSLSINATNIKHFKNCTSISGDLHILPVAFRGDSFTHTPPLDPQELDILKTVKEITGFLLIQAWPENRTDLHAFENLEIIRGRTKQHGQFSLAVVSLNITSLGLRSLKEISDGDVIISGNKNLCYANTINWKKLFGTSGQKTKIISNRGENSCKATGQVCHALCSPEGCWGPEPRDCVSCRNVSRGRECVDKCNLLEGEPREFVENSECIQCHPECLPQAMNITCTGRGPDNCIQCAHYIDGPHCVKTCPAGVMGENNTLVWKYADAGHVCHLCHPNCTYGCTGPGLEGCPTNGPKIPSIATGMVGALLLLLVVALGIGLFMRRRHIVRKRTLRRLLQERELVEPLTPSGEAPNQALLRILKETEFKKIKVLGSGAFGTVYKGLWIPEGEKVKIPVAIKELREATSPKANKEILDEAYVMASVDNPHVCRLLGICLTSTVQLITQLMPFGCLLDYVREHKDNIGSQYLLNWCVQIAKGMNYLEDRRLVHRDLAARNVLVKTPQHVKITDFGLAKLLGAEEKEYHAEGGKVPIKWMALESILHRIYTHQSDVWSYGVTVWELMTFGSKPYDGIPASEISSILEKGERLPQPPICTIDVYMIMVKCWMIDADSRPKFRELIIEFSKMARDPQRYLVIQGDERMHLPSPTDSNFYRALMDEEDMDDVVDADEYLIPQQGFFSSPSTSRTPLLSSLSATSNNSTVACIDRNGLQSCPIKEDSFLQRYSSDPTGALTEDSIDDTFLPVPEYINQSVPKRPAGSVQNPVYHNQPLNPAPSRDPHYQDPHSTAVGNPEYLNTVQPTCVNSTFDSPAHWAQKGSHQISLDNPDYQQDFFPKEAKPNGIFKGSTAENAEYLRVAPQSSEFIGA

[5] = biological target: T1, Ephrin type-B receptor 4 (Homo sapiens) (UniProt P54760); assay: Inhibition of EPHB4 up to 100 uM
T1 sequence (whole entry): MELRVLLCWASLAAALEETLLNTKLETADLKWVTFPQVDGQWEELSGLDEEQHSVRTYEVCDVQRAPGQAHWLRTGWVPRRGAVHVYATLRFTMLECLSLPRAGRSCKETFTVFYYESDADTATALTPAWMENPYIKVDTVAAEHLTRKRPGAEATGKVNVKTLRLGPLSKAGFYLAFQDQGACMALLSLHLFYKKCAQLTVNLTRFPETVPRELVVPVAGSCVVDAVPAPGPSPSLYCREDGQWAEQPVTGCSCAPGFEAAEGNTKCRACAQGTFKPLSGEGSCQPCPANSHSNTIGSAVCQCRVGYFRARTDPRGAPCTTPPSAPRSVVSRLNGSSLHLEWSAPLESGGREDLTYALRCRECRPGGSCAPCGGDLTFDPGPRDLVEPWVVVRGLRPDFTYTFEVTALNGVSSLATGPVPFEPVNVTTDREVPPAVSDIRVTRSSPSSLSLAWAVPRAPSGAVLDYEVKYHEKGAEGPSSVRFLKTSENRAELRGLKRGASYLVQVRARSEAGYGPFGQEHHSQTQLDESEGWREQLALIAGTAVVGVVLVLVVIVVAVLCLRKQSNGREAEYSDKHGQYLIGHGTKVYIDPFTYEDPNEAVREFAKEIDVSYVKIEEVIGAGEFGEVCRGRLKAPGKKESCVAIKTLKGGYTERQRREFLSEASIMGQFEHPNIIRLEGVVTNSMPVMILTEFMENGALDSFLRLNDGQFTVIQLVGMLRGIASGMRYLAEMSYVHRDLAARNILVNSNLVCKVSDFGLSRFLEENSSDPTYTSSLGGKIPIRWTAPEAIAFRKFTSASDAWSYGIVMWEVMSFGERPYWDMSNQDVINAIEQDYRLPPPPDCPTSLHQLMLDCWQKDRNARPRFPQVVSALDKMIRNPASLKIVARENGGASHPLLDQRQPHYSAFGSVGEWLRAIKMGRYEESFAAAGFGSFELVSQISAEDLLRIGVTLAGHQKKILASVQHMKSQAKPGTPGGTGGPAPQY
Procedure, shortened: (§1)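 Buffer: HEPES-NaOH pH 7.5, Mg2+/Mn2+, vanadate, DTT, PEG20000, 1% DMSO. Incubated 30 °C for 80 min, stopped with 2% H3PO4, washed, and scintillation-counted. IC50 from 10 concentrations in singlicate.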

[6] = biological target: Receptor tyrosine-protein kinase erbB-2 (Homo sapiens, UniProt P04626); assay: Inhibition of ERBB2; procedure, shortened: as §1
[7] = biological target: Insulin-like growth factor 1 receptor (Homo sapiens) (UniProt P08069); assay: Inhibition of IGF1R up to 100 uM; procedure, shortened: as §1
[8] = biological target: Vascular endothelial growth factor receptor 3 (Homo sapiens, UniProt P35916); assay: Inhibition of VEGFR3
[9] = biological target: Receptor-type tyrosine-protein kinase FLT3 (Homo sapiens) (UniProt P36888); assay: Inhibition of FLT3 up to 100 uM
Sequence of Receptor-type tyrosine-protein kinase FLT3 (Homo sapiens) (P36888 whole entry): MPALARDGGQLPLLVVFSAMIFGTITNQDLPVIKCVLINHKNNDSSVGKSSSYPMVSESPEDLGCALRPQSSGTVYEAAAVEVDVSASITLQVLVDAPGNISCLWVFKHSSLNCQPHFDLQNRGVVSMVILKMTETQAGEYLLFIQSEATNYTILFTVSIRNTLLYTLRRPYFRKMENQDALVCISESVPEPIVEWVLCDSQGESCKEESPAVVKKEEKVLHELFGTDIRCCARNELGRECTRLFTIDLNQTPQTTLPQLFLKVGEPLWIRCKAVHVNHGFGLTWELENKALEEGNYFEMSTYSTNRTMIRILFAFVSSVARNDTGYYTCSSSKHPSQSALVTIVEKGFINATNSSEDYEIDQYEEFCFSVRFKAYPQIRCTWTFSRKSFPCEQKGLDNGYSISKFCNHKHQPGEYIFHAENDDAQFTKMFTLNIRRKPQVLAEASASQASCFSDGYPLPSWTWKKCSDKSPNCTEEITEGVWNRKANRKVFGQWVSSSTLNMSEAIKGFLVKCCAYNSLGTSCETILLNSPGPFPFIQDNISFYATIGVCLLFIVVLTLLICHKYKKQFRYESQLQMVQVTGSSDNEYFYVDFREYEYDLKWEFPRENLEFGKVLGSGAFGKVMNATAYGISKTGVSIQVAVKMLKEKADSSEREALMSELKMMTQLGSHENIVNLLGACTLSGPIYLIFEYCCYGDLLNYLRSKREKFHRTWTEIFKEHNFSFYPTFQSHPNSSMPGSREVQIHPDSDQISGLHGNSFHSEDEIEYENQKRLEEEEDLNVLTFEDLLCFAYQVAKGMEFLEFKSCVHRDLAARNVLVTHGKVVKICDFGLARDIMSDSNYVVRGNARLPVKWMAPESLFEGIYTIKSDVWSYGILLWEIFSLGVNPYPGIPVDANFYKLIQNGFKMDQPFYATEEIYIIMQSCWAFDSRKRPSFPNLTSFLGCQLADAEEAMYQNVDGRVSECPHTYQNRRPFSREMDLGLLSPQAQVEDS

[10] = biological target: Insulin receptor (Homo sapiens) (UniProt P06213); assay: Inhibition of INSR up to 100 uM
[11] = biological target: Serine/threonine-protein kinase PLK1 (Homo sapiens) (UniProt P53350); assay: Inhibition of PLK1 up to 100 uM
Sequence of Serine/threonine-protein kinase PLK1 (Homo sapiens) (P53350 whole entry): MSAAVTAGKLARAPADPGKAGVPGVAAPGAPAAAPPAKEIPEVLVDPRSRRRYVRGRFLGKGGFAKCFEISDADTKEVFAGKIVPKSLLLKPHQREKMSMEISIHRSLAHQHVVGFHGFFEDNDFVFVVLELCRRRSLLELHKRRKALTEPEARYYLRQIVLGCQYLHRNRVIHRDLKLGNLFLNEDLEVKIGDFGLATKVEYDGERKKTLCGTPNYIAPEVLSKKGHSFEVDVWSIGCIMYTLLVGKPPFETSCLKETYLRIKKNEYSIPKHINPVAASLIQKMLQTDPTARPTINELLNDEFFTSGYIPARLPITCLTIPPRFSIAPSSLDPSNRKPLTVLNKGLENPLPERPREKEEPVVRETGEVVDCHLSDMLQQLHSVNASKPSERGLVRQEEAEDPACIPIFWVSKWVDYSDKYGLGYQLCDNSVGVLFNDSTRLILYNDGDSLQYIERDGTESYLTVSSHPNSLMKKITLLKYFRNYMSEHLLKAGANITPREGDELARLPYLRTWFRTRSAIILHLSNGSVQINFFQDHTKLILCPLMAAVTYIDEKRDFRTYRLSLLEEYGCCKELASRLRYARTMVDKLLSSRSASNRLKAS
Procedure, shortened: (§2)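 Run in HEPES-NaOH pH 7.5 with MgCl2, MnCl2, orthovanadate, DTT, PEG20000 and 1% DMSO at 30 °C for 80 min. IC50 from 10 concentrations, singlicate.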

Angiopoietin-1 receptor = Angiopoietin-1 receptor (Homo sapiens, UniProt Q02763); assay: Inhibition of TIE2
Sequence of Angiopoietin-1 receptor (Q02763 whole entry): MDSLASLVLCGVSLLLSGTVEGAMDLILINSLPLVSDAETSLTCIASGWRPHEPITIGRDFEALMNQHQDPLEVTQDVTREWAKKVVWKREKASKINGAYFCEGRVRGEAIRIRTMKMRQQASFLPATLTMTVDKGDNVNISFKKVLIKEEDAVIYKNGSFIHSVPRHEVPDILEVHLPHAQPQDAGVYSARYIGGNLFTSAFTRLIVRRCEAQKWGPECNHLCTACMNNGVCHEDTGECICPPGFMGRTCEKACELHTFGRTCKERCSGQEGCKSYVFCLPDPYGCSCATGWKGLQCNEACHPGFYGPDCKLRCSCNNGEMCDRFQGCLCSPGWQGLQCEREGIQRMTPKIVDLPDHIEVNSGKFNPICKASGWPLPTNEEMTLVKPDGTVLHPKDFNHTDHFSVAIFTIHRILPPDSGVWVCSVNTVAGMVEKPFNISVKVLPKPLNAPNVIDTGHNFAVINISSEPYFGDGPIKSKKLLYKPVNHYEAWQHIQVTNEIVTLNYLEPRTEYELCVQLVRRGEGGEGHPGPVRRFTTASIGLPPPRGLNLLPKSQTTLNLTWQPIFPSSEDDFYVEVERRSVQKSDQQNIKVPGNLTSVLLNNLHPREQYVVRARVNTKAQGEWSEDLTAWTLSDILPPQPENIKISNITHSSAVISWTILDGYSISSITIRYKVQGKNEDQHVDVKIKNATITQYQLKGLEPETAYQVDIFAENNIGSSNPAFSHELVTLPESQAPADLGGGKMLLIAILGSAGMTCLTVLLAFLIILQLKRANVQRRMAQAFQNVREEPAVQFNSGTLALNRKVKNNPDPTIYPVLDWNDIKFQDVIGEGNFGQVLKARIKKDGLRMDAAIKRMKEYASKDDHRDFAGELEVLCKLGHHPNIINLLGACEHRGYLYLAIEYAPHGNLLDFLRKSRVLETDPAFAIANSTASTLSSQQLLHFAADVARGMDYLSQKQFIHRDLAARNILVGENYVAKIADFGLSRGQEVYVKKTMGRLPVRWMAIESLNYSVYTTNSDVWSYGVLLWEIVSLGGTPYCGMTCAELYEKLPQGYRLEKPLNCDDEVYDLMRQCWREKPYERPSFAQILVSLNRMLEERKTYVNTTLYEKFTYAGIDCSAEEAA

[12] = biological target: Casein kinase II subunit alpha (Homo sapiens) (UniProt P68400); assay: Inhibition of CK2alpha1; procedure, shortened: as §2
Sequence of Casein kinase II subunit alpha (Homo sapiens) (P68400 whole entry, looked up): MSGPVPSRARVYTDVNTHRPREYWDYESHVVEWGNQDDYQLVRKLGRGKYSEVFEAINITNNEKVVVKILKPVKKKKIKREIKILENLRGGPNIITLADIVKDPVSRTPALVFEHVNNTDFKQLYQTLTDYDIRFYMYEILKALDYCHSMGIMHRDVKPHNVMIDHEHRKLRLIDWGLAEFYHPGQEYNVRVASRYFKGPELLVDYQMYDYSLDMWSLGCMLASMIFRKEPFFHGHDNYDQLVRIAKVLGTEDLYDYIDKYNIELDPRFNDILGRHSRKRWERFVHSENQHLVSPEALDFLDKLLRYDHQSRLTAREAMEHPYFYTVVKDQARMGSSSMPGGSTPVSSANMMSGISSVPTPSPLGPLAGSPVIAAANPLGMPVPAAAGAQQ

[13] = biological target: T2, NUAK family SNF1-like kinase 1 (Homo sapiens) (UniProt O60285); assay: Inhibition of ARK5 up to 100 uM
T2 sequence (whole entry): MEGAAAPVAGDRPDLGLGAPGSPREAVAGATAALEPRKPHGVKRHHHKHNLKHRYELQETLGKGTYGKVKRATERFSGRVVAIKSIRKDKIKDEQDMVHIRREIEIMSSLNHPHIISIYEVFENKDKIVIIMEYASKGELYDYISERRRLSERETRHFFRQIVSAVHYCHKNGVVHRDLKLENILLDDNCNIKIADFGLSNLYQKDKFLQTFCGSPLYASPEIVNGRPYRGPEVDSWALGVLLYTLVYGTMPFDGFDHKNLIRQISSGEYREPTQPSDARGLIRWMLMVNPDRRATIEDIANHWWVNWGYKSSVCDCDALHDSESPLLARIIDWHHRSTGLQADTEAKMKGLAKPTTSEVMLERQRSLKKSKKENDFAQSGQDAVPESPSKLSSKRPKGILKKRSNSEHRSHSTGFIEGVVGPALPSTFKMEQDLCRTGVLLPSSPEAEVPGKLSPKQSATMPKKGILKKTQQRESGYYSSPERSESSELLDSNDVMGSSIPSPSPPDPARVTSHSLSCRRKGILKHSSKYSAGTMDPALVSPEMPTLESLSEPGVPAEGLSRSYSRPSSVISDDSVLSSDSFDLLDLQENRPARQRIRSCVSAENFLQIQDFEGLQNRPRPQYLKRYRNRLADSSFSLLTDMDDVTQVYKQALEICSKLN

[14] = biological target: Homeodomain-interacting protein kinase 3 (Homo sapiens) (UniProt Q9H422); assay: Inhibition of human HIPK3 at 10 uM
[15] = biological target: Calcium/calmodulin-dependent protein kinase kinase 1 (Homo sapiens) (UniProt Q8N5S9); assay: Inhibition of human CAMKKalpha at 10 uM
[16] = biological target: Insulin receptor-related protein (Homo sapiens) (UniProt P14616); assay: Inhibition of human IRR at 10 uM
[17] = biological target: MAP kinase-interacting serine/threonine-protein kinase 1 (Homo sapiens) (UniProt Q9BUB5); assay: Inhibition of MNK1 at 10 uM
[18] = biological target: Mitogen-activated protein kinase 10 (Homo sapiens) (UniProt P53779); assay: Inhibition of JNK3alpha1 at 10 uM
[19] = biological target: Vascular endothelial growth factor receptor 2 (Homo sapiens, UniProt P35968); assay: Inhibition of VEGFR2 up to 100 uM

| inhibition [1] | inhibition [2] | inhibition [3] | IC50 [4] [µM] | inhibition [5] | inhibition [6] | inhibition [7] | inhibition [8] | inhibition [9] | inhibition [10] | inhibition [11] | inhibition (Angiopoietin-1 receptor) | inhibition [12] | inhibition [13] | inhibition [4] | Compound | also measured |
| --- | --- | --- | --- | --- | --- | --- | --- | --- | --- | --- | --- | --- | --- | --- | --- | --- |
| inactive | inactive | inactive | 93 | inactive | inactive | inactive | inactive | inactive | inactive | inactive | inactive | inactive | inactive |  | Nc1ncnc2c1ncn2CC(=O)c1cccnc1 |  |
| inactive | inactive | inactive |  | inactive | inactive | inactive | inactive | inactive | inactive | inactive |  | inactive | inactive |  | Nc1ncnc2ncn(CC(=O)c3c[nH]c4ccccc34)c12 | inhibition [14]: inactive; inhibition [15]: inactive; inhibition [16]: inactive; IC50 (Angiopoietin-1 receptor): 95 µM; inhibition [17]: inactive; inhibition [18]: inactive |
| inactive | inactive | inactive |  | inactive | inactive | inactive |  | inactive | inactive | inactive | inactive | inactive | inactive |  | Nc1ncnc2ncn(CC(=O)c3ccccc3)c12 |  |
| inactive | inactive | inactive | 75 | inactive |  | inactive | inactive | inactive | inactive | inactive |  | inactive | inactive |  | Nc1ncnc2c1ncn2CC(=O)c1ccccc1 | inhibition [19]: inactive |
| inactive | inactive | inactive |  | inactive | inactive | inactive | inactive | inactive | inactive | inactive | inactive | inactive | inactive | inactive | CN(C)c1ncnc2c1ncn2CC(=O)c1c[nH]c2ccccc12 |  |
| inactive | inactive | inactive |  | inactive | inactive | inactive | inactive | inactive | inactive | inactive | inactive | inactive | inactive | inactive | COc1ncnc2ncn(CC(=O)c3ccccc3)c12 |  |
| inactive | inactive | inactive | 89 | inactive | inactive | inactive | inactive | inactive | inactive | inactive | inactive | inactive | inactive |  | Nc1ncnc2c1ncn2CC(=O)c1ccccn1 |  |
|  | inactive | inactive | 35 | inactive |  | inactive | inactive | inactive | inactive | inactive |  | inactive | inactive |  | Nc1ncnc2c1ncn2CC(=O)c1c[nH]c2ccccc12 | IC50 [6]: 95 µM; IC50 (Angiopoietin-1 receptor): 85 µM; inhibition [17]: 73% |
| inactive | inactive | inactive |  | inactive | inactive | inactive |  | inactive | inactive | inactive | inactive | inactive | inactive | inactive | COc1ncnc2c1ncn2CC(=O)c1ccccc1 | IC50 [8]: 45 µM |
